# Reference: ChEMBL document CHEMBL1138526, “Design, synthesis, and biological activity of boronic acid-based histone deacetylase inhibitors” (J Med Chem, 2009)
# Assays:
# Histone deacetylase = assay: Inhibition of HDAC in human HeLa cell nuclear extracts by fluorimetry; type: cell-based
# DMS-114 = assay: Growth inhibition of human DMS114 cells after 48 hrs by sulforhodamine B assay; type: functional
# Method in brief: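 GI50 read from growth inhibition of DMS114 lung cancer cells, one line in a nine-line human cancer panel; each value is the mean of two separate experiments.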
# Histone deacetylase 2 = Histone deacetylase 2 (Homo sapiens, UniProt Q92769); assay: Inhibition of human recombinant HDAC2 by fluorimetry
# [1] = target: T1, Protein deacetylase HDAC6 (Homo sapiens, UniProt Q9UBN7); assay: Inhibition of human recombinant HDAC6 by fluorimetry
# T1 sequence (Q9UBN7 whole entry): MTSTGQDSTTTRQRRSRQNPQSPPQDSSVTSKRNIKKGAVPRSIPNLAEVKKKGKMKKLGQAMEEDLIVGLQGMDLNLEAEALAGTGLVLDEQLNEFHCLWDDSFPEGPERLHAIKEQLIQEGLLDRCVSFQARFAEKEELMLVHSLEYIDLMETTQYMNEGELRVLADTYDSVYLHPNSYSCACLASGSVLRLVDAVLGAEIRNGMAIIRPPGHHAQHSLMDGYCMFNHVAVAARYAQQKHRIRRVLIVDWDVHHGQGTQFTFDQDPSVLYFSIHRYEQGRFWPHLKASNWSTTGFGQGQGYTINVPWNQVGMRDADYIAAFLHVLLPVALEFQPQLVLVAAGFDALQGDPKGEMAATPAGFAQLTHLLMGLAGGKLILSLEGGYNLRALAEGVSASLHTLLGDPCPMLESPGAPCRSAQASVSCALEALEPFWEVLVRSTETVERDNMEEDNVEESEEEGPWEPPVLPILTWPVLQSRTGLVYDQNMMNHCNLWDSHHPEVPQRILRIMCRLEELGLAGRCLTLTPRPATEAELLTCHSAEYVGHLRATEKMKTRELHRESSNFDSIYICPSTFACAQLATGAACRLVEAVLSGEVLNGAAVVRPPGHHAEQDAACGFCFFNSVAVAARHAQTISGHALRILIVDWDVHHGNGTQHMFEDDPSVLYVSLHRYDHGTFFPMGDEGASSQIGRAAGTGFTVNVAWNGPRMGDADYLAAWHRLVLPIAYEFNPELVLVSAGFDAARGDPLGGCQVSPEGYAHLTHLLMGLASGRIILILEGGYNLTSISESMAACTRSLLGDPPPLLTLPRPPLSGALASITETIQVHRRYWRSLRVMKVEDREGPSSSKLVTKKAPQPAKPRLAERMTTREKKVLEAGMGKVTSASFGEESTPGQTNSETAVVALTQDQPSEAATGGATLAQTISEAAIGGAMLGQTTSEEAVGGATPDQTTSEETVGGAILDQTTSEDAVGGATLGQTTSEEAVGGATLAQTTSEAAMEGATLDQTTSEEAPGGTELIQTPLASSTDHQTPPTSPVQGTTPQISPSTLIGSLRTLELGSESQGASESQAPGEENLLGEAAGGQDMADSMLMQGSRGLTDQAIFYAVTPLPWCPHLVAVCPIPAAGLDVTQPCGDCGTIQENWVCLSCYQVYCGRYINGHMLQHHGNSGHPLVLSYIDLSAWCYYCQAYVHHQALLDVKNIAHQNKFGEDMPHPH
# Histone deacetylase 8 = target: T2, Histone deacetylase 8 (Homo sapiens, UniProt Q9BY41); assay: Inhibition of human recombinant HDAC8 by fluorimetry
# T2 sequence (Q9BY41 whole entry): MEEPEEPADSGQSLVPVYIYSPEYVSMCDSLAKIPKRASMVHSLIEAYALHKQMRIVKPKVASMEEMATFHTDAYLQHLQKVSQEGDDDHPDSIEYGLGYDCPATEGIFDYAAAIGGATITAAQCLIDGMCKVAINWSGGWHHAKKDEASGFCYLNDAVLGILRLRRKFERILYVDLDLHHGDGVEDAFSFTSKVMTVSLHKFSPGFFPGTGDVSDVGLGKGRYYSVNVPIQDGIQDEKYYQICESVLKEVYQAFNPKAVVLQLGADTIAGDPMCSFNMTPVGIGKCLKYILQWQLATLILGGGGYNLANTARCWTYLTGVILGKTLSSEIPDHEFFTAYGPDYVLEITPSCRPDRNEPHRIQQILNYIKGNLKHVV
# Histone deacetylase 1 [2] = target: T3, Histone deacetylase 1 (Homo sapiens, UniProt Q13547); assay: Inhibition of human recombinant HDAC1 by fluorimetry
# [3] = target: T4, Histone deacetylase (Homo sapiens) (UniProt Q13547+O15379+Q9UBN7+Q92769+Q9UQL6+Q8WUI4+Q9BY41+Q96DB2+P56524+Q9UKV0+Q969S8); assay: Inhibition of HDAC in human HeLa cell nuclear extracts at 100 uM by fluorimetry; type: cell-free
# cells [4] = type: functional; conditions: Homo sapiens, RXF 631, 48 h
# LOX IMVI = assay: cells; type: functional; conditions: Homo sapiens, 48 h
# cells [5] = type: functional; conditions: Homo sapiens, HBC5, 48 h
# [6] = Ratio of GI50 for human MKN45 cells to IC50 for human recombinant HDAC1; set-up: species or system MKN-45
# [7] = Ratio of GI50 for human MKN45 cells to IC50 for human recombinant HDAC2; set-up: species or system MKN-45
# HCT-116 = assay: cells; type: functional; conditions: Homo sapiens, HCT-116, 48 h
# SNB-78 = assay: cells; type: functional; conditions: Homo sapiens, SNB-78, 48 h
# [8] = Ratio of GI50 for human MKN45 cells to IC50 for HDAC in human HeLa cells
# [9] = target: T5, Protein deacetylase HDAC6 (Homo sapiens) (UniProt Q9UBN7); assay: Inhibition of HDAC6 in human HCT116 cells assessed as induction of alpha tubulin acetylation after 8 hrs by Western blot analysis; type: cell-based; conditions: HCT-116
# T5 sequence (whole entry): T1 sequence (Q9UBN7 whole entry)
# [10] = target: T4, Histone deacetylase (Homo sapiens); assay: Inhibition of HDAC in human HCT116 cells assessed as induction of histone H4 acetylation after 8 hrs by Western blot analysis; type: cell-based; conditions: HCT-116
# SK-OV-3 = assay: cells; type: functional; conditions: Homo sapiens, SK-OV-3, 48 h
# MKN-45 = assay: cells; type: functional; conditions: Homo sapiens, MKN-45, 48 h
# PC-3 = assay: cells; type: functional; conditions: Homo sapiens, PC-3, 48 h
# Histone deacetylase 1 [11] = target: T3, Histone deacetylase 1; assay: Inhibition of human recombinant HDAC1 at 10 uM by fluorimetry
# Sequence of Histone deacetylase 2 (Q92769 whole entry): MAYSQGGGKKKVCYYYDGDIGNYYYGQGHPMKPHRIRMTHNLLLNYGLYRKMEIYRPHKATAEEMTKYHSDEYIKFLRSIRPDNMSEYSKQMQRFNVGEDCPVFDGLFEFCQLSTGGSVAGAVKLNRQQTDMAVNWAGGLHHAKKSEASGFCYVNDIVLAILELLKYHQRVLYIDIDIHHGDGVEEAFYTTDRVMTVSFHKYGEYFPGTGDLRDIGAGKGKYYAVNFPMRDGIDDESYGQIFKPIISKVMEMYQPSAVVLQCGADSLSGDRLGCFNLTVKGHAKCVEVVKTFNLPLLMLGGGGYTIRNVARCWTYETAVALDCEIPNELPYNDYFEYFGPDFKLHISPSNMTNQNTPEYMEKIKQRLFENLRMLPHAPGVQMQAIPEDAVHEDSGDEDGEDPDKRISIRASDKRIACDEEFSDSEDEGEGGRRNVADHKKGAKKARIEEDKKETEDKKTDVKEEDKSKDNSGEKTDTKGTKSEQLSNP
# T3 sequence (Q13547 whole entry): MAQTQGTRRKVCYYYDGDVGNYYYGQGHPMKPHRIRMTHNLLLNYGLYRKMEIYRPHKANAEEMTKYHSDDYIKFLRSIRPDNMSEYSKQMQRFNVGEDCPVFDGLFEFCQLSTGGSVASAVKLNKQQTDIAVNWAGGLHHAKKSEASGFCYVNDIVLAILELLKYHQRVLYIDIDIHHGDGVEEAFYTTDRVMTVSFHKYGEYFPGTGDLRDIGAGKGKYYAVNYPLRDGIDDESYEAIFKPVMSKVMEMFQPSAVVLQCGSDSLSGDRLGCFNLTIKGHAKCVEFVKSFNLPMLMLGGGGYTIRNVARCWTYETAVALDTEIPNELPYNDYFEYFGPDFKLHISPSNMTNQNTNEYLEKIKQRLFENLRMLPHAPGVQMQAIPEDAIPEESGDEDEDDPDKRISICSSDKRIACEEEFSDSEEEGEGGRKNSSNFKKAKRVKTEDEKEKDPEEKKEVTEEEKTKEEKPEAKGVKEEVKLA
smiles,measurement,setting,value
O=C(NC(CCCCCB(O)O)C(=O)Nc1cccc(-c2ccccc2)c1)c1cccnc1 (stereo unspecified),IC50,Histone deacetylase,2 µM
O=C(CCCCCCC(=O)Nc1ccccc1)NO [VORINOSTAT],GI50,DMS-114,2.9 µM
O=C(N[C@H](CCCCCB(O)O)C(=O)Nc1cccc(-c2ccccc2)c1)c1ccccc1,IC50,Histone deacetylase 2,> 100 µM
same,IC50,[1],24 µM
same,IC50,Histone deacetylase 8,> 100 µM
same,IC50,Histone deacetylase 1 [2],> 100 µM
same,IC50,Histone deacetylase,17 µM
O=C(CCCCCCB(O)O)Nc1cccc(-c2ccccc2)c1,inhibition,[3],40%
same,IC50,Histone deacetylase,> 100 µM
CC(C)(C)OC(=O)NC(CCCCCB(O)O)C(=O)Nc1cnc2ccccc2c1 (stereo unspecified),inhibition,[3],86%
same,IC50,Histone deacetylase,16 µM
O=C(CCCCCCB(O)O)Nc1nc2ccccc2s1,inhibition,[3],5.1%
same,IC50,Histone deacetylase,> 100 µM
CC(C)(C)OC(=O)NC(CCCCCB(O)O)C(=O)Nc1ccc(Oc2ccccc2)cc1 (stereo unspecified),inhibition,[3],15%
same,IC50,Histone deacetylase,> 100 µM
CC(C)(C)OC(=O)NC(CCCCCB(O)O)C(=O)Nc1cccc(-c2ccccc2)c1 (stereo unspecified),inhibition,[3],85%
same,IC50,Histone deacetylase,12 µM
O=C(CCCCCCB(O)O)Nc1cccc(Oc2ccccc2)c1,inhibition,[3],1.8%
same,IC50,Histone deacetylase,> 100 µM
O=C(N[C@H](CCCCCB(O)O)C(=O)Nc1cccc(-c2ccccc2)c1)c1cccnc1,IC50,Histone deacetylase 2,99 µM
same,IC50,[1],14 µM
same,IC50,Histone deacetylase 8,> 100 µM
same,IC50,Histone deacetylase 1 [2],> 100 µM
same,IC50,Histone deacetylase,15 µM
O=C(Nc1ccccc1)C(CCCCCB(O)O)C(=O)Nc1cccc(-c2ccccc2)c1 (stereo unspecified),IC50,Histone deacetylase,30 µM
O=C(NC(CCCCCB(O)O)C(=O)Nc1cccc(-c2ccccc2)c1)c1cscn1 (stereo unspecified),IC50,Histone deacetylase,4.7 µM
CC(C)(C)OC(=O)NC(CCCCCB(O)O)C(=O)Nc1cccc(Oc2ccccc2)c1 (stereo unspecified),inhibition,[3],38%
same,IC50,Histone deacetylase,> 100 µM
CC(C)(C)OC(=O)NC(CCCCCB(O)O)C(=O)Nc1ccccc1 (stereo unspecified),inhibition,[3],42%
same,IC50,Histone deacetylase,> 100 µM
O=C(NC(CCCCCB(O)O)C(=O)Nc1cccc(-c2ccccc2)c1)OCc1ccccc1 (stereo unspecified),IC50,Histone deacetylase,4.2 µM
O=C(NC(CCCCCB(O)O)C(=O)Nc1cccc(-c2ccccc2)c1)c1cc2ccccc2[nH]1 (stereo unspecified),IC50,Histone deacetylase,11 µM
O=C(NC(CCCCCB(O)O)C(=O)Nc1cccc(-c2ccccc2)c1)c1ccc2ccccc2n1 (stereo unspecified),IC50,Histone deacetylase,> 100 µM
O=C(NC(CCCCCB(O)O)C(=O)Nc1cccc(-c2ccccc2)c1)c1cncs1 (stereo unspecified),IC50,Histone deacetylase,1.4 µM
O=C(N[C@@H](CCCCCB(O)O)C(=O)Nc1cccc(-c2ccccc2)c1)c1cncs1,GI50,cells [4],3.2 µM
same,GI50,LOX IMVI,1.3 µM
same,IC50,Histone deacetylase 2,0.53 µM
same,GI50,cells [5],6.5 µM
same,Ratio,[6],1.6
same,Ratio,[7],6.6
same,GI50,HCT-116,0.73 µM
same,GI50,SNB-78,9.1 µM
same,Ratio,[8],3.8
same,Activity,[9],Dose-dependent effect
same,Activity,[10],Dose-dependent effect
same,GI50,SK-OV-3,2.2 µM
same,GI50,"DMS-114; Homo sapiens, DMS-114, 48 h",2.4 µM
same,GI50,MKN-45,3.5 µM
same,IC50,[1],0.11 µM
same,IC50,Histone deacetylase 8,6.6 µM
same,GI50,PC-3,6.7 µM
same,IC50,Histone deacetylase 1 [2],2.2 µM
same,IC50,Histone deacetylase,0.92 µM
O=C(CCCCCCB(O)O)Nc1ccc(Oc2ccccc2)cc1,inhibition,[3],2.2%
same,IC50,Histone deacetylase,> 100 µM
O=C(NC(CCCCCB(O)O)C(=O)Nc1cccc(-c2ccccc2)c1)c1ccccc1 (stereo unspecified),IC50,Histone deacetylase,2 µM
O=C(CCCCCCB(O)O)Nc1ccccc1,inhibition,[3],37%
same,IC50,Histone deacetylase,> 100 µM
O=C(CCCCCCB(O)O)Nc1cnc2ccccc2c1,inhibition,[3],32%
same,IC50,Histone deacetylase,> 100 µM
O=C(N[C@@H](CCCCCB(O)O)C(=O)Nc1cccc(-c2ccccc2)c1)c1cccnc1,IC50,Histone deacetylase 2,0.83 µM
same,Ratio,[6],2
same,Ratio,[7],6.6
same,Ratio,[8],3.9
same,Activity,[9],Dose-dependent effect
same,Activity,[10],Dose-dependent effect
same,GI50,MKN-45,5.5 µM
same,IC50,[1],0.32 µM
same,IC50,Histone deacetylase 8,23 µM
same,IC50,Histone deacetylase 1 [2],2.8 µM
same,IC50,Histone deacetylase,1.4 µM
CN(C)c1ccc(C(=O)NC(CCCCCB(O)O)C(=O)Nc2cccc(-c3ccccc3)c2)cc1 (stereo unspecified),IC50,Histone deacetylase,13 µM
CC(C)(C)OC(=O)NC(CCCCCB(O)O)C(=O)Nc1nc2ccccc2s1 (stereo unspecified),inhibition,[3],78%
same,IC50,Histone deacetylase,23 µM
O=C(N[C@H](CCCCCB(O)O)C(=O)Nc1cccc(-c2ccccc2)c1)c1cncs1,GI50,cells [4],19 µM
same,GI50,LOX IMVI,19 µM
same,IC50,Histone deacetylase 2,> 100 µM
same,GI50,cells [5],20 µM
same,GI50,HCT-116,16 µM
same,GI50,SNB-78,13 µM
same,GI50,SK-OV-3,19 µM
same,GI50,"DMS-114; Homo sapiens, DMS-114, 48 h",17 µM
same,GI50,MKN-45,21 µM
same,IC50,[1],5.6 µM
same,IC50,Histone deacetylase 8,> 100 µM
same,GI50,PC-3,18 µM
same,IC50,Histone deacetylase 1 [2],> 100 µM
same,IC50,Histone deacetylase,24 µM
O=C(N[C@@H](CCCCCB(O)O)C(=O)Nc1cccc(-c2ccccc2)c1)c1ccccc1,IC50,Histone deacetylase 2,3.6 µM
same,Ratio,[6],< 0.93
same,Ratio,[7],2.6
same,inhibition,Histone deacetylase 1 [11],38%
same,Ratio,[8],5.8
same,Activity,[9],Dose-dependent effect
same,Activity,[10],Dose-dependent effect
same,GI50,MKN-45,9.3 µM
same,IC50,[1],1.1 µM
same,IC50,Histone deacetylase 8,> 100 µM
same,IC50,Histone deacetylase 1 [2],> 10 µM
same,IC50,Histone deacetylase,1.6 µM
O=C(Nc1cccnc1)C(CCCCCB(O)O)C(=O)Nc1cccc(-c2ccccc2)c1 (stereo unspecified),IC50,Histone deacetylase,51 µM
